# Bioassay records: PubChem, several laboratories
# Sampled rows, rich in hits. Any-hit rate of the full collection: about 3.7%.
# HMGR II inh: inhibitors of class II HMG-CoA reductase from Enterococcus faecalis. purified E. faecalis HMGR, NADPH absorbance 340 nm kinetic. inhibition, % at 10 µM. actives 0.41% (n = 190,000). AID 1066;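 active means inhibition above a set limit, the median over all tested compounds plus 3 SD, cut at about 9.5% in these data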;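 further: enzyme runs in reverse so mevalonate oxidation gives rising NADPH absorbance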
# Yeast growth inh: yeast BB579 growth reduction in restrictive medium; S. cerevisiae BB579 growth, OD615, 48 h; inhibition, % at 10 µM; actives 0.51% (n = 140,000); AID 804;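 active means inhibition above a set limit, 3 SD over the mean compound inhibition, cut at about 44% in these data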
#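 controls = amphotericin B 10 µg/mL, positive | assay system = DeaD yeast strain BB579 | schedule = 48 h compound exposure at 30 °C after 4 h preincubation | detection = OD615 turbidity measurement | medium = restrictive CSMM-D medium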
# RAM network inh: inhibitors of the yeast RAM network; AID 868; actives 1.8% (n = 190,000); S. cerevisiae dse1pr::URA3 reporter, 5-FOA growth OD615, 2 d; analog-sensitive cbk1-as2 kinase mutant strain; inhibition, % at 50 µM;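 active means inhibition above a set limit, 3 SD over mean compound inhibition, cut at about 8.4% in these data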;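 further: inhibition rescues growth on 5-FOA so higher OD means more RAM inhibition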
# Insulin prom inh: TRM-6 insulin promoter activity inhibition. inhibition, % at 2 µM. actives 0.9% (n = 130,000). TRM-6 cells (human fetal islet line), insulin promoter-eGFP reporter, imaging; reporter expression induced with tamoxifen;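 active means inhibition above the mean plus 3 SD, with well images judged a real hit on visual review, cut at about 60% in these data, passing the limit was not always enough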
# Yeast life ext: extends the lifespan of yeast | S. cerevisiae growth with nicotinamide, OD615; deaD strain in restrictive glucose medium | inhibition of the nicotinamide effect, % at 10 µM | actives 0.68% (n = 130,000);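 active means inhibition above a set limit, placed 3 SD over the median of all compounds, cut at about 26% in these data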
#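 Buffer or medium: CSMM-D glucose medium, restrictive; test system: modified budding yeast, DeaD strain; compound: single dose 10 µM compound, 0.25% DMSO; schedule: culture preincubation 4 h, compound exposure 48 h, both 30 °C; detection: optical density (absorbance) at 615 nm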
# RAM 5-FOA: RAM network inhibition, efflux-deficient strain; shares compounds with RAM network inh; S. cerevisiae efflux-deficient reporter strain, 5-FOA growth OD615, 2 days; 1,200 tested, under 10 active; max inhibition, %; AID 1305; call rule not given here
# A number is an active result; - = inactive; . = no result shown.
SMILES,HMGR II inh,Yeast growth inh,RAM network inh,Insulin prom inh,Yeast life ext,RAM 5-FOA
Cc1ccc(C2CC(=O)C(C=NCCN3CCN(CC(=O)Nc4cc(C)cc(C)c4)CC3)=C(O)C2)cc1 (stereo not given),-,.,-,.,.,.
Cc1ccc2oc(=O)c3cnn(CC(=O)Nc4cc(-c5cccc(F)c5)no4)c3c2c1,-,-,-,-,-,.
O=C(CCCn1c(SCc2cccc(F)c2)nc2ccccc2c1=O)NCC1CCCO1 (stereo not given),-,.,16,-,.,-
CCN(CC)C(=O)CSc1nc2cc3c(cc2c(=O)n1CCCCCC(=O)NCc1ccc(OC)cc1)OCO3,-,.,14,-,.,-
CCOc1ccc(CNC(=O)CCc2cn(Cc3ccccc3)c3ccccc23)cc1,-,-,13,-,-,-
CCOC(=O)CNC(=O)CSc1nccn1Cc1ccco1,-,.,-,.,.,.
CCOc1ccc(-n2c(C)c(C(C)=O)c3cc(OCC(N)=O)ccc32)cc1,-,.,-,.,.,.
O=C(NC(=S)Nc1ccc(N2CCOCC2)cc1)c1ccccc1,-,.,-,.,.,.
N#CC(C#N)=C(Nc1ccc(F)cc1)SCc1cccc(Br)c1,-,-,14,-,-,-
CCN(C(=O)CSc1ncnc2sc(C)c(C)c12)C1CCS(=O)(=O)C1 (stereo not given),-,.,-,-,.,.
C/C=C/c1ccc(OCC(=O)OCc2csc(Nc3ccc(C)cc3)n2)c(OC)c1,-,-,12,-,-,-
CCCCCCNC(=O)CC(c1ccccc1)c1cc(Br)ccc1O (stereo not given),-,-,11,-,.,-
O=C(Cn1c(=O)sc2ccccc21)Nc1ccc(O)cc1,-,.,-,-,.,.
CCOC(=O)CCN(Cc1cccs1)S(=O)(=O)c1ccc(F)cc1,-,-,-,.,-,.
O=C(CCCN1C(=O)/C(=C/c2cccs2)SC1=S)Nc1ccccn1,-,.,-,-,.,.
COc1cccc(OCc2nc3ccccc3c(=O)n2N)c1,-,-,-,-,-,.
COC(=O)C/C=C/[C@@H](C)[C@@H](/C=N/OC[C@H]1O[C@H](c2ccccc2)C=C[C@@H]1Oc1ccc(OC)cc1)NS(=O)(=O)c1ccc(C)cc1,-,-,16,-,-,-
COc1ccc(/C=C/C(=O)c2ccc(NC(=O)c3cccs3)cc2)cc1OC,-,-,-,-,-,.
COc1ccc(NC(=O)c2sccc2SCc2cccc(C(F)(F)F)c2)cc1,-,-,16,-,-,-
CCc1ccc(N(C(=O)Cn2nnc(-c3ccccc3)n2)C(C(=O)NC2CCCCC2)c2ccccn2)cc1 (stereo not given),-,-,-,-,-,.
Cc1nnc(SCC(=O)NC(C)(C)C)n1NCc1c(F)cccc1Cl,-,.,-,.,.,.
COCCCNC(=O)CCC(=O)NNc1nc2ccccc2c2nc(C)nn12,-,.,-,.,.,.
COc1ccc(CCn2c(C)cc(C(=O)CCl)c2C)cc1OC,-,.,-,-,.,.
CN(Cc1cc(-c2ccccc2)on1)C(=O)c1cc(COc2c(F)cccc2F)on1,-,.,21,.,.,-
CCOC(=O)/C(=N/Nc1ccc(C)cc1)S(=O)(=O)c1ccc(Cl)cc1,-,-,12,-,-,-
SMILES,HMGR II inh,Yeast growth inh,RAM network inh,Insulin prom inh,Yeast life ext,RAM 5-FOA
Cc1ccc(/C=N/Nc2nncc(-c3ccccc3)n2)o1,-,.,-,.,.,.
O=C(CN1CCCCC1)Nc1ccc(Br)cc1[N+](=O)[O-],-,.,-,-,.,.
CCC/C=C(\CCC)C(NS(=O)(=O)c1cccc2cccnc12)c1ccc(C(=O)OC)cc1 (stereo not given),-,-,13,-,-,-
CCCc1cc(=O)n2[nH]c(-c3ccccc3)cc2n1,-,-,-,-,-,.
CCN(CC)c1ccc(/C=C2\NC(=O)NC2=O)cc1,-,-,-,-,-,.
CCN(CC)C(=O)NCc1c(C)cc(C)cc1C,-,.,-,-,.,.
CCn1c(=NC(=O)c2cccc(N3C(=O)CCC3=O)c2)sc2c(OC)ccc(OC)c21,-,.,11,.,.,-
CCCCCCOc1ccc(NC(=O)CC2C(=O)N(CC)C(=S)N2Cc2ccco2)cc1 (stereo not given),-,-,17,-,-,-
Cc1ccc(NC(=O)CSc2nnc(-c3cccs3)n2Cc2ccco2)cc1,-,-,12,-,-,-
CCc1c(C#N)c(SCc2c(C)noc2C)nc2c1C(=O)CC(C)(C)C2,-,-,12,-,-,-
COc1ccc(NS(=O)(=O)c2ccc3c(c2)NC(=O)CO3)cc1,-,.,-,-,.,.
Cc1ccc(NCC(O)C(O)C(O)CO)cc1C (stereo not given),-,-,-,-,-,.
O=C(CSc1ccc(Cl)cc1)N1CCN(c2c(Cl)cccc2[N+](=O)[O-])CC1,-,-,17,-,-,-
O=C(CSc1nnc(Cc2cccs2)n1Cc1ccco1)Nc1cc(Cl)cc(Cl)c1,-,-,12,-,-,-
Cn1cc([N+](=O)[O-])c(C(=O)Nc2ccc3nc(-c4ccccc4)[nH]c3c2)n1,-,-,-,.,-,.
Cc1c(C(=O)c2ccccc2)c(=O)n(C)c(=O)n1C,-,.,-,.,.,.
COc1ccc(Cc2nc(C(=O)Nc3ccc(F)cc3)cs2)cc1,-,-,16,-,-,-
Cc1ccc(C(=O)OCC(=O)Nc2cc(S(=O)(=O)N3CCOCC3)ccc2C)cc1,-,.,12,.,.,-
COC(=O)CSc1nc(N2CCCCC2)c2c(c1C#N)CCCC2,-,-,14,-,-,-
COc1ccc(-c2nc(CCNS(=O)(=O)c3ccc4c(c3)OCCO4)cs2)cc1,-,-,-,.,-,.
[2H]c1c([2H])c([2H])c(-c2nc(N3CCCCCC3)sc2C(=O)c2ccccc2)c([2H])c1[2H],-,-,13,.,-,-
O=C(Nc1ccc(Cl)cc1F)c1ccc(COc2c(F)c(F)c(F)c(F)c2F)o1,-,-,-,.,-,.
CCCCCC(=O)O[C@]1(C(C)=O)CC[C@H]2[C@@H]3CCC4=CC(=O)CC[C@]4(C)[C@H]3CC[C@@]21C,-,-,12,-,-,-
CCCCc1ccc(/C=C2\C(=O)c3ccccc3C(O)=C2C(=O)OCC)cc1,-,-,14,.,-,-
CCCN1C2CCCC1CC(NC(=S)Nc1cc(C)cc(C)c1)C2 (stereo not given),-,.,-,.,.,.
SMILES,HMGR II inh,Yeast growth inh,RAM network inh,Insulin prom inh,Yeast life ext,RAM 5-FOA
O=c1c2ccccc2nc(SCc2ccccc2)n1Cc1ccco1,-,-,-,.,-,.
O=C(O)CCNC(=O)c1ccc(Br)o1,-,-,-,-,-,.
Cc1cccc(NC(=O)c2ccccc2OCC(=O)N2CCCC2)c1C,-,.,-,.,.,.
CCOC(=O)c1cnc(-c2ccccc2O)nc1Cl,-,.,-,.,.,.
CCOC(=O)N1CCN(C(=O)C(CC)n2nc(C)c3sc4ccccc4c3c2=O)CC1 (stereo not given),-,-,-,-,-,.
COc1ccc(CCN(Cc2cccs2)S(=O)(=O)c2ccc(C(=O)O)cc2)cc1OC,-,.,13,.,.,-
COC(=O)c1cc(=O)n(CCc2ccccc2)c(=Nc2ccc(F)cc2)s1,-,-,12,.,-,-
